The EternaBench riboswitch data

System: MS2 coat protein
Experiment: apparent Kd, MS2 coat protein; higher = weaker binding; RNA-MaP array; FMN 200 µM where present
Method in brief: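 Designs were transcribed by stalled E. coli RNA polymerase on Illumina sequencing-chip clusters. They were titrated with SNAP-549-labelled MS2 coat protein from 0.7 or 1.5 nM, doubling to 3 µM, without and then with constant ligand. Buffer: 100 mM Tris-HCl pH 7.5, 80 mM KCl, 4 mM MgCl2, BSA, DTT, yeast tRNA, Tween-20. Green signal was normalised to red-channel RNA signal and control-cluster median Fmax. Apparent Kd is the median of filtered per-cluster binding-curve fits.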

[1] = designed as: OFF switch for flavin mononucleotide, no ligand
[2] = ligand present: flavin mononucleotide, designed as: OFF switch for flavin mononucleotide
[3] = designed as: ON switch for flavin mononucleotide, no ligand
[4] = ligand present: flavin mononucleotide, designed as: ON switch for flavin mononucleotide

Sequence | apparent Kd [1] [nM] | apparent Kd [2] [nM] | apparent Kd [3] [nM] | apparent Kd [4] [nM]
AAUCCACAUGAGGAUCACCCAUGUGAGGAUAUGAUACUAUGUACUUCGGUACAUAGUAUCAGAAGGCACAAAGG | 54.8 | 99.6 | – | –
GCGUUUUAUGCAGGAUAUUGUAAUUUAUUACUACAAGAAGGGCAAUACAUGAGGAUCACCCAUGUCAGCAUGGUUUUUAAGUUC | 20.4 | 25.9 | – | –
GGCUGCGUUGUGAAGGAUAUCCGCGUCUGGACAUGAGGAUCACCCAUGUAUGCUUGGAUCGUGCCGGAGAAGGUCACGGGUGAUU | – | – | 124 | 46
AAUAAUAAGGAGGAUAUCGUAUCGGAAACGAUACGAGAAGGUCUAACAUGAGGAUCACCCAUGUUCCUCAAAUA | 38.1 | 54.3 | – | –
GCUGCAUAGGCAGGAUAUGCAAUAAUUUAAAUAAAAUAUAAUAAAUUAACAUGAGGAUCACCCAUGUAGAAGGGCCUGUGCAGU | 19.8 | 19.2 | – | –
UGUCUAUUUGAAGGAUAUCUAAGCAUAAACCAGAGAGAAGGUCAAUUAUACAUGAGGAUCACCCAUGUUGAGAUUAAUGGGUUA | 27.1 | 40.3 | – | –
AAUAUGUUGCAGAAGGCUAUAUUGUUGUAGUACCUCAUGACAUGAGGAUCACCCAUGUUUUUGUUGGAGGAUAUGCAAUAUAUU | 7.32 | 7.07 | – | –
UUAUUUAUACAAGGAUAUCUAUUGUUAAUUCGACUUACAUGAGGAUCACCCAUGUUUUUAUGUUUAGAGAAGGUGUAAUUUCUG | – | – | 25.8 | 26.4
UCUUAAGGAGGAUAUACAUGAGGAUCACCCAUGUAUGACCGCAGGGCGUCCUUGUAUCGUAGAAGGCCUCGGUA | 33.3 | 43.6 | – | –
UGAUAGGACAGAGGAUAUACGUAUAGUUACCUCUACAUGAGGAUCACCCAUGUAGAAGGCUGUCCUAUCUAAGUCGGAAACGAC | 4.77 | 5.78 | – | –
CUAUUUAAUGCCUCAUGUACAUGAGGAUCACCCAUGUUAACUUAGGAUAUAUUUAUAUUGAUAGAGUAGAAGGAAGUACUAUUU | 25.4 | 27.3 | – | –
CCUCGACAUGAGGAUCACCCAUGUCAGGAUAUUGUGUCUCGGGUUUUUUACCGUUAGGCAAGAAGGGAUGUGUG | 22.1 | 23.2 | – | –
GAUUACAAGUAAGGAUAUGUAUAUGAAACAUAUACAGAAGGUACAUGAGGAUCACCCAUGUUCUUGCAACGCGAAUAUGUAAUC | 17.2 | 21.6 | – | –
UUCGUGCAGCUUUGCUGUACGCGUACAUGAGGAUCACCCAUGUAGGAUAUGGUAGGCUUUGUUUACUAGAAGGAUAGUGUGAUC | 140 | 45.8 | – | –
GCAGCACACAUUAACAUGAGGAUCACCCAUGUCAAAAGACAUGAGGAUAUGCAUCUGAAGAAGAUGCAGAAGGCAUUGUGCUGC | – | – | 467 | 24.2
AACAGCUCGUCAGGAUAUAUUAUAUUUAUAUGGAUUAAUGUACAUGAGGAUCACCCAUGUAGUUAGUAGAAGGGACGAGCUGAA | 8.4 | 10.8 | – | –
UGAUAGGACAGAGGAUAUACAGAUAGGAUCUACUAUCAAACAGUCCUGACAUGAGGAUCACCCAUGUAGAAGGCUGUCCUAUCU | 22.7 | 98.8 | – | –
GUAGCAUACCGAGGAUAUCUCAAUAAUAAACAAACAUGAGGAUCACCCAUGUGGCGAAAGCCAAGGGAGAAGGCGGAAUGCUAC | – | – | 43.1 | 17.6
UUCACGUCAGGAUAUCCAUAUUUCCGAAAUAACGGUACUUUGGAGAAGGGACAUGAGGAUCACCCAUGUCCUCG | – | 40.1 | – | –
AAAGCACGAGGAUAUACAUGAGGAUCACCCAUGUAUAACCAACAUAGGUGAUCCUCAUGUAGAAGGCGUGCAAA | 18.6 | 18.4 | – | –
GCAGCAAUCUAAAACAUGAGGAUCACCCAUGUCGAGAGAUAUGAGGAUAUGCAUCUGAAGAAGAUGCAGAAGGCAUUGUGCUGC | – | – | 8.1 | 6.15
CCCGAGUUAGGAUAUCGGACUGGCCCGCACAGGCUAGCAAUUGAGAAGGAACAUGAGGAUCACCCAUGUGAGUA | 24.2 | 61.6 | – | –
UCGGAGUAAGUGAGGAUAUGUGCGCCUUUAAGCGUACAGAAGGCACAUGAGGAUCACCCAUGUGAGGCCUGCCA | 18.9 | 39 | – | –
CCAUGACAAAGUCAUGGAAUACGAACAUGAGGAUCACCCAUGUAGGAUAUGCUACUCAAAGAGUAGCAGAAGGACAUGUGUCUU | 29.9 | 156 | – | –
CCCGACUAGAAGUCGGUACGGAGGAGAAGGCGCCUCCUGGGUCCACAUGAGGAUCACCCAUGUGGCGAGGAUAUCCUCAGUUUU | 14.2 | 74 | – | –
GGGUACAUCGGAGGAUAUCAUGUAAAUACAUGAGGAUCACCCAUGUCGAUGGUGACAUCGGAGAUUGAGAAGGCCGAUGUACCG | – | – | 245 | 9.37
UAUUUGUGAGGAUAUGAGUCGUAGAACAAUAGUACUACGUCUCAGAAGGUACAUGAGGAUCACCCAUGUUCCUC | 19 | 28 | – | –
CAGGUAGACUGAGGAUAUACAUACCAUCAGCUAGUCUAUCUAGCUGUCACAUGAGGAUCACCCAUGUAGAAGGCAGUCUGCCUG | 30.5 | 122 | – | –
